{"source": "paper PMC3838204", "about": "(Journal of the American Chemical Society, 2013)", "test": "Hydrolysis of peptide-thioester", "assay_type": "physicochemical", "procedure,_shortened": "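The Asp peptide-thioester (~2 mM) was incubated with Cys-peptide (~2.4 mM) in helium-purged buffer: 6 M Gu·HCl, 200 mM Na2HPO4, 10 mM TCEP·HCl, 20 mM MPAA, pH 7.0, RT, 18–24 h. Monitoring was by LC-MS and RP-HPLC (210 nm). Control omitted Cys-peptide and MPAA, at pH 6.8 for 19 h. The thioester was also examined after HF deprotection/cleavage.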"}
{"substance": "LYRAX-^αCOSR` [−Glu-α-thioester]", "values": [{"measurement": "hydrolysis of the thioester, control", "setting": "control in absence of the Cys-peptide and without added MPAA", "result": "no significant hydrolysis"}]}
{"substance": "LYRAD-^αCOSR`", "values": [{"measurement": "hydrolysis of the peptide-thioester after HF deprotection and cleavage", "setting": "after HF deprotection and cleavage", "result": "no hydrolysis"}, {"measurement": "hydrolyzed product formed from the peptide-thioester", "setting": "control in absence of the Cys-peptide and without added MPAA, 19 h, pH 6.8", "result": "about 30%"}, {"measurement": "hydrolysis of the peptide-thioester during the ligation reaction", "setting": "ligation conditions: 6 M guanidine hydrochloride, 200 mM Na2HPO4, 10 mM TCEP, 20 mM MPAA, pH 7.0, RT, 18–24 hours, LC-MS", "result": "nor was significant hydrolysis"}]}
